Compound activity (PubChem)
RBBP9 inh – human RBBP9 inhibitors, primary screen, biochemical, fluorescence polarization, FP-Rh probe, HTS; Serine hydrolase RBBP9 (Homo sapiens), O75884; recombinant RBBP9; inhibition, % at 7.94 µM; hit rate 0.2% among 220,000; AID 1515, 2009;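 active means inhibition above the campaign mean of all tested compounds plus 3 SD, cut at about 14% in these data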;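 further: plate controls were DMSO wells with RBBP9 for no effect and wells lacking RBBP9 protein for full effect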
Target sequence (O75884 whole entry, looked up): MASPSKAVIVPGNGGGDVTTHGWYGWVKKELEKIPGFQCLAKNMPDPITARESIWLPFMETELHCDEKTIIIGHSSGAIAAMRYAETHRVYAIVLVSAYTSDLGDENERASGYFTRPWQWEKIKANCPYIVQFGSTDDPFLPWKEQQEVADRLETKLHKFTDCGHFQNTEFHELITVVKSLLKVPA
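Test system: recombinant human RBBP9; Timing: 30 min then 45 min, 25 °C; Detection: fluorescence polarization; Control set: RBBP9 with DMSO as uninhibited control, no-protein wells as full inhibition; Compound dosing: one concentration, 7.94 µM nominal, 0.794% DMSO; Probe or stimulus: FP-Rh activity-based probe, 375 nM before mixing.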
14-3-3 Bad inh – inhibitors of 14-3-3 zeta/Bad binding, primary screen, biochemical, TR-FRET, bovine 14-3-3 zeta | 14-3-3 protein zeta/delta (Bos taurus), P63103 | TR-FRET 14-3-3zeta/Dy647-pBad peptide displacement, 1 h | inhibition, % at 21.7 µM | hit rate 0.71% among 220,000;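 active means inhibition above about 70%, limit read from the data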;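 further: 0% = full 14-3-3 plus peptide FRET controls and 100% = background without 14-3-3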
Target sequence (P63103 whole entry, looked up): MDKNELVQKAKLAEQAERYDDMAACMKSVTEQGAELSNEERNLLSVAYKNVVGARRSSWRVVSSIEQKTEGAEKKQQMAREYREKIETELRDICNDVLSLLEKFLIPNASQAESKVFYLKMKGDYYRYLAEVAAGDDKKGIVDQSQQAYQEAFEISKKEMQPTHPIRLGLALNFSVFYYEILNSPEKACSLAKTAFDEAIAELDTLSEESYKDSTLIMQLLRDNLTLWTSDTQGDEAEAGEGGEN
eIF4E-4G inh – eIF4E–eIF4G protein interaction inhibitors, primary screen, biochemical, uHTS, TR-FRET, eIF4GI fragment. hit rate 0.37% among 220,000. inhibition, % at 21.7 µM. TR-FRET eIF4E-eIF4GI(517-606) binding, 2 h. AID 782, 2007;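 active means inhibition above about 30%, limit read from the data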;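 further: 0% = full FRET control wells and 100% = background wells lacking eIF4GI fragment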
PKD1 kinase inh – inhibitors of human PKD1 kinase, biochemical, fluorescence polarization; Serine/threonine-protein kinase D1 (Homo sapiens), Q15139; hit rate 0.056% among 200,000; inhibition, % (test concentration not listed); PKD1 kinase fluorescence polarization assay
EBV gp42 block – Epstein-Barr virus gp42 inhibitors, primary screen, biochemical, uHTS, fluorescence polarization. Glycoprotein 42 (Epstein-Barr virus (strain AG876)), Q1HVG2. Fluorescence polarization binding assay, mP read-out. inhibition, % (tested at 21.74 µM). hit rate 0.42% among 220,000. AID 1085, 2008
RBBP9 confirm – human RBBP9 inhibitors, retest, confirmation, biochemical, fluorescence polarization, FP-Rh probe, triplicate; shares compounds with RBBP9 inh; AID 1537, 2009; inhibition, % at 7.94 µM; hit rate 36% among 410; recombinant RBBP9;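 active means inhibition above the hit cutoff derived for the primary screen, cut at about 15% in these data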;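 further: 0% = RBBP9 with DMSO and 100% = wells lacking RBBP9 protein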
The depositor's hits bear a star; . = no result shown. Shown are actives, neighbours in structure and some others; about 1.6% of the full set was active somewhere. Unless noted, no stated cut-off is given here; in the data, active means inhibition above about 50%; inactive means the rest.

SMILES | RBBP9 inh | 14-3-3 Bad inh | eIF4E-4G inh | PKD1 kinase inh | EBV gp42 block | RBBP9 confirm
O=[N+]([O-])c1ccc(Nc2c3ccccc3nc3ccccc23)cc1 | 15.6* | -6.2 | -2.1 | 67.0* | -16.7 | 11.7
COc1cc(C(=O)OC(C)CN2CCN(C)CC2)cc(OC)c1OC (stereo unspecified) | -3.6 | 50.4 | -2.2 | 2.1 | 2.2 | .
CN(C(=O)COC(=O)c1nc(Cl)c(Cl)c(Cl)c1Cl)C1CCS(=O)(=O)C1 (stereo unspecified) | -3.9 | 5.4 | 3.0 | -3.0 | -12.2 | .
Nc1[nH]n(-c2ccccc2)c(=O)c1N=Nc1ccc2ncsc2c1 | 18.7* | -2.7 | 9.4 | . | -0.9 | 34.1*
CN(C)S(=O)(=O)c1ccc(Cl)c(NC(=O)CN2CCN(Cc3ccc4c(c3)OCO4)CC2)c1 | -5.6 | -3.6 | 0.1 | . | 4.0 | .
COc1cc(CN(C(=S)NCC(=O)NC2CC2)C2CCCC2)cc(OC)c1OC | -0.7 | -20.3 | 13.5 | -13.3 | -3.1 | .
COc1cccc(C(=O)N2CCN(Cc3cccc(F)c3)CC2)c1 | 8.7 | 49.1 | -5.6 | 3.3 | -6.1 | .
NNc1nnc2c3cc(F)ccc3n(Cc3ccccc3)c2n1 | 19.6* | -2.9 | -4.7 | . | -8.5 | 5.5
COc1cc(-c2cc(C(=O)NCCc3ccc(S(N)(=O)=O)cc3)c3ccccc3n2)cc(OC)c1OC | 0.4 | 7.8 | 4.0 | . | -7.0 | .
C=CCNC(=S)N1CCN(Cc2ccccc2)CC1 | -10.0 | 65.1 | 1.5 | -1.2 | -9.8 | .
COc1ccc(OC)c(NC(=O)C2CCN(S(=O)(=O)c3c(C)noc3C)CC2)c1 | 16.4* | -3.8 | 3.4 | -5.7 | -9.8 | 7.2
O=C(COC(=O)CCSc1ccc(Cl)cc1)NCc1ccco1 | -8.7 | -2.7 | -1.4 | -1.4 | -9.6 | .
COc1ccc(/C=C(\NC(=O)c2ccccc2)C(=O)OCC2CCCN3CCCCC23)cc1OC (stereo unspecified) | -0.2 | -3.8 | 1.4 | -5.9 | -18.0 | .
O=C(/C=C/c1ccco1)Nc1ccccc1C(=O)O | -7.8 | 34.0 | 7.6 | 9.5 | -6.8 | .
COc1ccc(-c2nn(-c3ccccc3)cc2CO)cc1 | -8.2 | 3.3 | 0.3 | 1.3 | -12.9 | .
COc1ccc(C(C)=O)cc1COC(=O)C(CO)NS(=O)(=O)c1ccc(Br)cc1 (stereo unspecified) | -6.9 | -0.9 | -3.3 | -5.6 | 1.9 | .
COC(=O)/C(=C/Nc1ccc(O)cc1)[N+](=O)[O-] | 38.1* | 11.1 | -1.4 | 1.0 | -14.1 | 8.6
O=C(c1ccccc1F)N1CCN(c2ccc([N+](=O)[O-])cc2-n2cccc2)CC1 | 15.9* | 1.6 | 2.4 | . | -7.2 | 3.7
O=C(CSc1ccccn1)N1CCc2ccccc21 | -4.5 | 26.6 | 0.8 | 1.9 | -28.8 | .
O=C(Oc1ccc(-c2cnc3ccccc3n2)cc1)c1ccc(Br)o1 | 16.9* | 38.7 | -55.7 | -5.1 | -19.0 | -4.2
CC(C)CC(=O)Nc1ccc(-c2nnn(CC(=O)NCc3ccco3)n2)cc1 | 1.4 | -17.3 | -1.5 | 5.3 | -5.1 | .
OC(CNC1Cc2ccccc2C1)COc1ccc(F)cc1 (stereo unspecified) | 15.3* | 2.9 | 4.3 | . | -10.4 | 7.2
COC(=O)c1sc2nc(-c3ccco3)ccc2c1N | 22.1* | 6.7 | 2.6 | 2.9 | -7.2 | 32.1*
COc1cc(C(=O)NCCCn2ccnc2)cc(OC)c1OC | 14.4* | 1.5 | 3.6 | -5.7 | -20.0 | 0.3
COc1ccc(OC)c(NC(=O)c2cccnc2Sc2cc(C)ccc2C)c1 | 40.9* | -8.4 | -3.5 | -9.3 | -12.7 | 2.1
O=S(=O)(c1cccs1)N1CCN(c2ccnc3cc(Cl)ccc23)CC1 | -0.6 | 0.3 | 3.5 | . | -1.5 | .
Oc1ccc(/C=N/NC2=NCCCCC2)cc1 | 16.5* | 4.5 | -10.0 | 1.2 | -5.9 | 12.0
CC(C)NC(=O)CCS(=O)(=O)c1ccc(Br)s1 | 18.2* | 6.4 | 0.1 | 3.9 | -6.3 | 3.1
O=C(NC1CC1)c1ccc2c(Cl)c3c(nc2c1)CCCC3 | -5.0 | -1.1 | -0.3 | 0.4 | -15.1 | .
CCCn1c(=O)n(N)c2ccccc21 | -6.6 | -2.5 | -7.8 | 6.7 | -9.6 | .
